Most compounds without a hit are left out; they make up all but 2.1% or so of the library.
CCR6 antag – blocks CCL20-driven beta-arrestin recruitment at human CCR6. 340,000 compounds, 0.49% hits. AID 493098. inhibition, % at 20 µM. CHO-K1 CCR6 PathHunter beta-arrestin, luminescence, CCL20-stimulated;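 active means compounds whose inhibition of the agonist-driven luminescence signal at 20 µM reaches about 50%, limit read from the data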;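 further: cells stimulated with CCL20 at 14 nM final; plate controls were DMSO with CCL20 for no effect and DMSO without agonist for full effect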
Target sequence (P51684 whole entry, looked up): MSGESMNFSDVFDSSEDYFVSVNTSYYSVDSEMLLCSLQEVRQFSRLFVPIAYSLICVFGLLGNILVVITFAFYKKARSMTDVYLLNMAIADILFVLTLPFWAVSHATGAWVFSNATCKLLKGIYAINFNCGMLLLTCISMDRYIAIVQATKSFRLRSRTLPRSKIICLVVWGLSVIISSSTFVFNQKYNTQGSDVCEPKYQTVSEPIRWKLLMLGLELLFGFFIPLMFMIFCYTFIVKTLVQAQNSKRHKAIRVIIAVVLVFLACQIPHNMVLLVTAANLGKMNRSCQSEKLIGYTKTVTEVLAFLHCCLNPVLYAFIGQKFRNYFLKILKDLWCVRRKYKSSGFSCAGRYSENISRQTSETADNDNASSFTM
HTR2A ag – mouse HTR2A agonism via beta-arrestin recruitment | activation, % at 7.6 µM | 360,000 compounds, 0.66% hits | AID 624169 | P35363 | CHO-K1 mHTR2A beta-arrestin complementation, luminescence; percent of 30 µM serotonin response;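 active means activation above a run cutoff, the mean activation of all tested compounds plus 3 SD, cut at about 14% in these data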;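 further: 0% = plate median of compound wells and 100% = 30 µM serotonin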
APJ agonist – agonists of human APJ apelin receptor | CHO-K1 APJ PathHunter beta-arrestin, luminescence; 0% DMSO wells, 100% apelin | activation, % at 20 µM | 330,000 compounds, 0.11% hits | AID 2520;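 active means activation more than six SD over the plate average, tested at 20 µM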;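 further: 0% = DMSO alone and 100% = apelin-13 at 10 nM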
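system = engineered CHO-K1 APJ arrestin reporter cells | input = 1000 cells per well | timing = overnight seeding, 90 min compound at 25 °C, 1 h detection | measured by = enzyme-fragment complementation luminescence | read-out = beta-arrestin recruitment to APJ as agonist activity, luminescent signal | control set = negative DMSO alone, positive Apelin-13 at 10 nM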
CXCR6 inh – inhibitors of human CXCR6 receptor; O00574; 360,000 compounds, 0.36% hits; AID 602244; CHO-K1 PathHunter CXCR6 beta-arrestin, luminescence; inhibition, % at 20 µM; in the data active means inhibition above about 34%, passing the limit was not always enough;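 further: antagonist mode with CXCL16 agonist at 10 nM final; 0% = 10 nM CXCL16 with DMSO and 100% = unstimulated wells without agonist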
Target sequence (O00574 whole entry, looked up): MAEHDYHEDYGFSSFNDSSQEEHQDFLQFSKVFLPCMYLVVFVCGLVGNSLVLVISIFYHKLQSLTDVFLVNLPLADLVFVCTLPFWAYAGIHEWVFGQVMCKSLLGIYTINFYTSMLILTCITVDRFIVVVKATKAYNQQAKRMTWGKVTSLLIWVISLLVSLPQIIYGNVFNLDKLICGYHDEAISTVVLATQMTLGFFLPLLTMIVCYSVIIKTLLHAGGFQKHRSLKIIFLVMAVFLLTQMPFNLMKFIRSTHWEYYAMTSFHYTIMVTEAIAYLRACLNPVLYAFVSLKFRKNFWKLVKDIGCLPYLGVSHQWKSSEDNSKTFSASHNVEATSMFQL
EBI2 antag – EBI2 (human) antagonism; inhibition, % at 5 µM; EBI2 beta-arrestin recruitment, luminescence, 7a,25-OHC stimulated; AID 651636; P32249; 360,000 compounds, 0.81% hits; in the data active means inhibition above about 38%;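 further: enzyme fragment complementation signal reports receptor beta-arrestin coupling in cells; 0% = agonist plus DMSO wells and 100% = wells without agonist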
APJ antagonist – APJ receptor antagonism. P35414. CHO-K1 APJ beta-arrestin complementation, luminescence. 330,000 compounds, 0.32% hits. inhibition, % at 20 µM;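 active means inhibition above about 40% at 20 µM, limit read from the data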;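 further: cells challenged with 10 nM apelin-13 agonist together with compound; plate controls were apelin-13 plus DMSO wells for no effect and DMSO wells lacking apelin-13 for full effect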
CXCR6 confirm – CXCR6 antagonism confirmation, single concentration | AID 602409 | CHO-K1 CXCR6 PathHunter beta-arrestin, luminescence | 700 compounds, 65% hits | shares compounds with CXCR6 inh | inhibition, % at 20 µM;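 active means mean inhibition over four retests above 40%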;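 further: receptor stimulated with 10 nM CXCL16 agonist; beta-galactosidase fragment complementation upon beta-arrestin recruitment to receptor; plate controls were CXCL16 plus DMSO for no effect and DMSO without CXCL16 for full effect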
* marks the source's active call; other numbers are inactive results; nt = no result given.

SMILES	CCR6 antag	HTR2A ag	APJ agonist	CXCR6 inh	EBI2 antag	APJ antagonist	CXCR6 confirm
CC(C)(C)NC(=O)NC(=O)COC(=O)c1c(F)cccc1Cl	8.8	1.1	-0.6	40.3*	14.2	4.4	5.8
COc1cccc(-c2nnc(NC(=O)c3ccc(Cl)s3)o2)c1	nt	-3.1	-4.0	54.9*	-6.3	19.9	45.7*
O=C(Nc1nnc(-c2cccs2)o1)c1cccc(Oc2ccccc2)c1	33.6	-2.1	-2.8	44.5*	-2.3	-45.0	36.9
COc1ccc(N=C2C(=Nc3ccc(OC)cc3)N(c3ccc(OC)cc3)C(=S)N2C)cc1	24.0	-0.2	6.2	10.2	25.1	-11.5	nt
CC(C)OC(=O)CNc1n[nH]c(=S)[nH]c1=O	9.2	1.0	nt	7.6	-4.0	nt	nt
O=S(=O)(NC(=S)c1ccccc1)c1ccc(F)cc1	-8.6	2.0	-0.9	75.6*	1.0	26.5	-0.2
C=CC[C@H](CC(=O)N(CCO)Cc1ccccc1)C(=O)NC[C@H](OC(=O)[C@@H](CC=C)Cc1ccc(F)cc1)c1ccccc1	23.9	-5.6	-2.2	47.7*	-1.1	13.1	19.5
Cc1ccc(S(=O)(=O)Nc2cccc(C(=O)N3CCOCC3)c2)c(C)c1NS(C)(=O)=O	7.6	-1.8	-3.1	-0.7	-11.9	-19.6	nt
CC(=NNC(=S)N1CCCCC1)c1cccc(C)n1	22.8	-4.5	nt	42.8*	2.5	nt	20.4
CC1(C)CC[C@]2(C(=O)n3ccnc3)CC[C@]3(C)[C@H](C(=O)C=C4[C@@]5(C)C=C(C#N)C(=O)C(C)(C)[C@@H]5CC[C@]43C)[C@@H]2C1	57.3*	3.1	nt	54.8*	28.5	nt	58.2*
COc1ccc(Br)cc1S(=O)(=O)N(CC(=O)N1CCOCC1)c1ccccc1	5.2	2.3	1.3	1.0	-14.5	-3.4	nt
N#Cc1ccc(NCC(=O)N2CCN(S(=O)(=O)c3ccccc3)CC2)cc1	3.1	-5.5	-1.5	-1.7	35.3	-1.0	nt
CCOc1ccc(N=Nc2ccc(O)c3ncccc23)cc1	28.2	6.1	-8.5	-2.2	28.2	24.9	nt
Cc1ccc(NC(=O)c2ccc(Nc3c([N+](=O)[O-])cc([N+](=O)[O-])cc3[N+](=O)[O-])cc2)cc1	71.2*	1.3	-1.5	42.7*	81.2*	35.0	55.7*
O=C(NCCO)c1cccc(-c2cnc3c(Nc4cccc(OC(F)(F)C(F)F)c4)nccn23)c1	nt	0.9	nt	-13.8	39.9	nt	nt
O=C(Nc1cccc(N2C(=O)C=CC2=O)c1)c1cccs1	nt	-4.7	-2.1	77.0*	17.4	-6.6	19.2
CC(=O)c1cccc(NC(=O)Nc2csc3c2CCCC3)c1	-9.4	-0.2	-1.2	4.3	3.9	-3.4	nt
C=CCn1c(Br)nc2c1c(=O)n(C)c(=O)n2C	2.8	-2.9	0.9	2.0	6.6	10.7	nt
CCC(=O)OCCNc1cc(SCCC(=O)OC)c2nonc2c1[N+](=O)[O-]	63.7*	4.1	-14.2	58.5*	-12.2	19.9	58.9*
Cn1nnnc1-c1cc(Br)ccc1NC(=O)c1ccccc1	0.0	1.0	0.7	9.9	-2.7	15.1	nt
Cc1ccc(NC(=O)c2cc(N3C(=O)C=CC3=O)ccc2N2CCOCC2)cc1Cl	97.1*	-4.7	nt	60.0*	-3.1	nt	38.3
C=CCN(CC=C)C(=S)NC(=O)c1ccc(C)c(Br)c1	46.4	-7.1	-2.9	48.9*	5.4	31.9	54.4*
CN(C)C1(CNC(=O)CC(NC(=O)c2ccccc2Cl)c2ccccc2)CCCCC1 (stereo not given)	5.7	0.1	-0.1	-1.4	-8.9	-12.5	nt
O=C(CSc1nnc(-c2ccco2)n1-c1ccccc1)N1CCOCC1	3.9	-0.5	-5.7	63.4*	-1.9	6.6	12.0
COc1cc(N2C(=O)C=CC2=O)ccc1N1C(=O)C=CC1=O	106.6*	7.2	nt	105.5*	22.7	nt	46.7*
SMILES	CCR6 antag	HTR2A ag	APJ agonist	CXCR6 inh	EBI2 antag	APJ antagonist	CXCR6 confirm
O=C(NCc1ccco1)c1ccc(Cl)s1	4.7	-1.1	-1.5	0.7	-4.7	-10.7	nt
COC(=O)[C@H](CCSC)NC(=O)Nc1ccc(OC)cc1OC	-1.0	-0.9	-3.0	77.2*	-1.0	24.7	-1.9
N#Cc1c(C#N)c(SSc2c(C#N)c(C#N)c(N)n2-c2ccccc2)n(-c2ccccc2)c1N	109.1*	-2.2	nt	100.6*	-16.6	nt	84.5*
Cc1nc(C)c(-c2ccn(C(=O)NC(C)C)n2)s1	-6.6	-1.1	1.6	2.7	-5.1	-0.5	nt
COC(=O)c1cc(CSc2nc3ccc(C)cc3[nH]2)oc1C	33.0	-5.8	-6.2	43.3*	23.3	27.5	41.2*
Cc1cccc(C2=NNC(=O)C(c3ccc(Cl)cc3)C2)c1 (stereo not given)	-2.4	2.3	-3.0	-1.6	23.5	16.0	nt
COc1ccc(Cl)cc1NC(=O)C(=O)NC1CCCCCC1	20.9	0.5	-2.9	-1.9	2.6	7.7	nt
COc1ccc(CCNC(=O)COC(=O)Cc2ccc(OC)cc2)cc1	10.9	4.2	-4.4	63.0*	15.5	-20.3	1.4
CCC(=O)OCCNc1cc(Sc2nccn2C)c2nonc2c1[N+](=O)[O-]	111.6*	-2.8	nt	102.0*	52.9*	nt	104.2*
CC(=O)n1cc([C@H]2C=C(C(=O)N3CCN(Cc4ccc5c(c4)OCO5)CC3)O[C@@H](OCc3ccc(CO)cc3)C2)c2ccccc21	-4.3	-5.2	-1.8	6.1	41.8	-12.9	nt
CCOC(=O)c1cc([N+](=O)[O-])cc([N+](=O)[O-])c1Sc1ncnc2nc[nH]c12	nt	-2.1	nt	45.2*	-43.5	nt	33.5
Cc1cc(NC(=O)CCN2C(=O)C3C4CCC(C4)C3C2=O)c(C)cc1Br (stereo not given)	-5.9	-0.3	-2.7	-9.8	8.3	12.2	nt
COc1ccc(CNC(=O)c2nc(S(=O)(=O)Cc3ccccc3)ncc2Cl)cc1	45.1	-17.1	13.1	50.1*	39.8	8.3	51.9*
CCCCn1c(N)c(C(=S)NC(=O)CC(C)(C)C)c(=O)n(C)c1=O	nt	-1.8	-2.1	38.9*	-5.2	37.6	35.0
CCCCCCCCCCCC1=C(O)C(=O)C=C(O)C1=O	42.2	-3.3	nt	23.9	2.1	nt	nt
Cc1ccc(NC(=S)N/N=C2/CCCCc3ccccc32)cc1	22.3	-16.1	-6.6	5.9	18.1	22.4	nt
CCOC(=O)CSc1cccc2cccnc12	69.2*	0.2	-6.8	53.0*	5.3	37.1	65.4*
CCN(CC)CC(=O)c1c(N)n(Cc2ccccc2)c(=O)n(C)c1=O	0.6	0.7	-2.9	-8.3	-6.7	-4.7	nt
O=C(/C=C/c1cccc([N+](=O)[O-])c1)c1ccco1	19.8	-3.9	0.1	-0.2	-10.1	20.3	nt
C=CCN(CC=C)C(=S)NC(=O)c1ccc(-c2ccccc2)cc1	nt	-3.7	-6.0	52.8*	1.9	20.4	72.8*
CCCn1c(N)c(C(=O)CSc2ncn[nH]2)c(=O)n(C)c1=O	6.8	2.1	-0.6	-5.7	-5.7	11.0	nt
